Data on 1 compound can be found in ChEMBL document CHEMBL4613248, “Twelfth-Position Deuteration of Nevirapine Reduces 12-Hydroxy-Nevirapine Formation and Nevirapine-Induced Hepatocyte Death” (J Med Chem, 2020).

The structures appear in SMILES notation.

The nature of series [1]: Drug metabolism in C57BL/6J mouse primary hepatocytes assessed as O-GlucNVP metabolite formation at 10 uM incubated for 24 hrs by uHPLC-MS analysis. Format: ADME, cell-based, Hepatocyte. An outline of the steps:
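Fresh hepatocytes from male C57BL/6J mice (8–13 weeks), adhered overnight, then 10 μM substrate or vehicle (0.1% DMSO) for 24 h. Medium extracted with acetonitrile (50% final), dried, reconstituted in methanol; uHPLC-Orbitrap targeted SIM plus PRM (monooxygenated metabolites) or high-resolution ions (O-glucuronides, 459.1510/462.1700 ±5 ppm); four experimental replicates.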

The target of another series is T1, Cytochrome P450 2A6 (Homo sapiens, UniProt P11509).
T1 sequence (P11509 whole entry): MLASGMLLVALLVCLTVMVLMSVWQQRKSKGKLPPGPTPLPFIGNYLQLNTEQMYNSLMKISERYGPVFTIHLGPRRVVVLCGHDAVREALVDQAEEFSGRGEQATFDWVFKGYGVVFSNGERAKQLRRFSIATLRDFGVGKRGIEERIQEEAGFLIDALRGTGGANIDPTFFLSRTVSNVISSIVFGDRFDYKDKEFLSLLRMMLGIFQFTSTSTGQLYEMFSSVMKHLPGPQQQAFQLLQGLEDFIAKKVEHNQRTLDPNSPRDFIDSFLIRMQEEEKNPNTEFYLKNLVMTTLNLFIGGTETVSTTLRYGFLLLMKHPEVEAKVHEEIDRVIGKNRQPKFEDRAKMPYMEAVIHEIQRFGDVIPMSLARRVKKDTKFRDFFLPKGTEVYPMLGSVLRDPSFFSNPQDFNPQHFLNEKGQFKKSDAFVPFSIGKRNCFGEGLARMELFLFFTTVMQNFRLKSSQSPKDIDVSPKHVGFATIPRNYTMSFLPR
As to the kind of experiment: Drug metabolism assessed as human CYP2A6-mediated formation of 12-OHNVP at 10 uM pre-incubated for 30 mins followed by addition of NADPH regenerating reagents by uHPLC-MS analysis. Format: ADME. Conditions: recombinant enzyme. An outline of the steps:
(§1)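 Insect-cell microsomes with single cDNA-expressed human P450 (100 nM) in 0.1 M potassium phosphate; 10 μM substrate prewarmed 5 min at 37 °C with NADPH-regenerating system, reaction started by adding microsomes; 30 min at 37 °C, 0.1% DMSO. Stopped, dried, reconstituted in methanol; triple-quadrupole SRM (12-OH 283.1→223.0, 2-OH 283.1→160.9, 3-OH 283.1→241.9), peak height; three replicates, mean ± SD.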

A further series concerns the target Cytochrome P450 2C19 (Homo sapiens, UniProt P33261). In words: Drug metabolism assessed as human CYP2C19-mediated formation of 12-OHNVP at 10 uM pre-incubated for 30 mins followed by addition of NADPH regenerating reagents by uHPLC-MS analysis. It is filed as ADME. Conditions: recombinant enzyme. An outline of the steps: as §1
The next series addresses T2, Cytochrome P450 2B6 (Homo sapiens, UniProt P20813).
T2 sequence (P20813 whole entry): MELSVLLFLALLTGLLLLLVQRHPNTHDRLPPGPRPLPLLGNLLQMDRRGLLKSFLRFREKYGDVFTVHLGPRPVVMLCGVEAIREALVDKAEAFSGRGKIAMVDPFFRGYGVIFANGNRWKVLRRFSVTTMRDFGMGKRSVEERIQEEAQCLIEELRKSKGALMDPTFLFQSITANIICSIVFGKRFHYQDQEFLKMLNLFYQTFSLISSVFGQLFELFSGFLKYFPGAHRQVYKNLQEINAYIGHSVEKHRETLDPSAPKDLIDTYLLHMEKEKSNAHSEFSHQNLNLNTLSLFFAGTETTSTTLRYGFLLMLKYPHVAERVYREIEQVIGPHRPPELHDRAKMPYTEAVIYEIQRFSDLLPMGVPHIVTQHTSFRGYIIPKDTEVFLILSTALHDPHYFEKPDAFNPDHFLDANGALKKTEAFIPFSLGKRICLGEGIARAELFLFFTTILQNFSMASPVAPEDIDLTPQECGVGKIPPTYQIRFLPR
In words: Drug metabolism assessed as human CYP2B6-mediated formation of 3-OHNVP at 10 uM pre-incubated for 30 mins followed by addition of NADPH regenerating reagents by uHPLC-MS analysis. It is filed as ADME. Conditions: recombinant enzyme. In a few lines: as §1

The test system of series [2] is Cytochrome P450. As to the kind of experiment: Drug metabolism in human liver microsomes assessed as Cytochrome P450-mediated formation of 12-OHNVP at 10 uM […] in presence of CYP2C19 inhibitor (+)-N-3-benzyl-nirvanol and NADPH regenerating reagents by uHPLC-MS analysis. It is filed as ADME. A general note: Liver microsomes are a subcellular fraction often used to study metabolism.

The subject of series [3] is Cytochrome P450. As to the kind of experiment: Drug metabolism in human liver microsomes assessed as Cytochrome P450-mediated formation of 2-OHNVP formation at 5 to 400 uM in presence of NADPH regenerating reagents by uHPLC-MS/MS analysis. Format: ADME. An outline of the steps:
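Pooled human liver microsomes (2.5 mg/mL) with NADPH-regenerating system, substrate 5–400 μM, 30 min at 37 °C, 0.1% DMSO (0.2% at 400 μM); 2- and 3-OH metabolites by uHPLC-MS/MS Orbitrap; three replicates, mean ± SD.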

Series [4] concerns Hepatocyte. In words: Toxicity in C57BL/6J mouse primary hepatocytes assessed as reduction in cell viability by measuring EtBr-positive cell nuclei level at 400 uM incubated for 8 hrs by EtBr/AcrO staining based assay (reference value: 19%). In a few lines:
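Fresh male C57BL/6J mouse hepatocytes on collagen-coated coverslips, 400 μM compound or vehicle (0.2% DMSO) for 8 h; 10 μM staurosporine as positive control. Ethidium bromide/acridine orange costaining, imaging, percentage of EtBr-positive nuclei scored as dead cells; unpaired two-tailed t test.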

Series [5] has as its system Hepatocyte. In words: Induction of change in Rps27a protein expression in C57BL/6J mouse primary hepatocytes at 400 uM incubated for 8 hrs by relative-quantitation label-free proteomics analysis relative to NVP. It is filed as cell-based. In a few lines:
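Fresh primary hepatocytes from male C57BL/6J mice aged 8–13 weeks, adhered overnight, then given fresh medium containing compound (400 μM), NVP (400 μM) or vehicle (0.2% DMSO) for 8 h. Lysate reduced (DTT) and alkylated (iodoacetamide), acetone-precipitated and digested with trypsin. Label-free Top10 nanoLC-MS with precursor ion area quantitation; unpaired t test P values, Cohen's d effect size.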

The subject of series [6] is Hepatocyte. As to the kind of experiment: Induction of change in FUBP3 protein expression in human primary hepatocytes at 10 uM incubated for 48 hrs by relative-quantitation label-free proteomics analysis relative to NVP. It is filed as cell-based. An outline of the steps: (§2)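 Cryoplateable pooled human hepatocytes (10 mixed-sex donors per pool; three pools), adhered overnight, then given fresh medium containing compound (10 μM), NVP (10 μM) or vehicle (0.1% DMSO) for 48 h. Lysate reduced (DTT) and alkylated (iodoacetamide), acetone-precipitated and digested with trypsin. Label-free Top10 nanoLC-MS with precursor ion area quantitation; unpaired t test P values, Cohen's d effect size.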

Series [7] relates to Hepatocyte. In words: Induction of change in ACSF3 protein expression in human primary hepatocytes at 10 uM incubated for 48 hrs by relative-quantitation label-free proteomics analysis relative to NVP. Format: cell-based. An outline of the steps:
as §2

Series [8] concerns Hepatocyte. In words: Induction of change in SARNP protein expression in human primary hepatocytes at 10 uM incubated for 48 hrs by relative-quantitation label-free proteomics analysis relative to NVP. It is filed as cell-based. An outline of the steps: as §2
Series [9] concerns Hepatocyte. In words: Induction of change in TMED9 protein expression in human primary hepatocytes at 10 uM incubated for 48 hrs by relative-quantitation label-free proteomics analysis relative to NVP. Format: cell-based. In a few lines: as §2

Chain of Cytochrome P450 2C19 (P33261 whole entry): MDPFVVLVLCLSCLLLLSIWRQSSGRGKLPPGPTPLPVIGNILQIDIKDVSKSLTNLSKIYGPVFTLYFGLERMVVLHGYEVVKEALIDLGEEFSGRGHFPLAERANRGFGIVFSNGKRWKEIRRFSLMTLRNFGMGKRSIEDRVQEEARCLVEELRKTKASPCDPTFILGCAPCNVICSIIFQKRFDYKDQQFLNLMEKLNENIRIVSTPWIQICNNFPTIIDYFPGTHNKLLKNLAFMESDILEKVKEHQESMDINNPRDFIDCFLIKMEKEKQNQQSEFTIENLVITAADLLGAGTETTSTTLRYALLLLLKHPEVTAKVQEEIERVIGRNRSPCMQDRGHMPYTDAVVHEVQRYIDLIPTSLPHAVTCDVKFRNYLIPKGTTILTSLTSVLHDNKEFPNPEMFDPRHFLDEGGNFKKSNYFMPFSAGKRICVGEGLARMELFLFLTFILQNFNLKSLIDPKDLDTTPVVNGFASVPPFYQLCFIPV

`[2H]C([2H])([2H])c1ccnc2c1NC(=O)c1cccnc1N2C1CC1`: the Drug metabolism result (in series [1]; on Cytochrome P450 2A6; on Cytochrome P450 2C19; at Cytochrome P450 2B6; in the series with Cytochrome P450 [2]; in the series on Cytochrome P450 [3]) was “Metabolite_Detected” in each case. Also, in the series on Hepatocyte [4], the Activity was 36.8%. Besides, the “fold change (FC)” value is listed as 3.03 in the series on Hepatocyte [5]; -1.47 in the series on Hepatocyte [6]; -1.63 in the series with Hepatocyte [7]; -1.65 in the series on Hepatocyte [8]; -1.93 in the series with Hepatocyte [9].
